The record followed here is ChEMBL document CHEMBL2384964, “Dual-acting histone deacetylase-topoisomerase I inhibitors” (Bioorg Med Chem Lett, 2013).

What is called IC50 is the concentration at which inhibition is half-maximal.

Calls of active or inactive are those of the source. The calls are words filed in the database; no cut-off is given here.

One experiment deals with DU-145. Put plainly: Cytotoxicity against human DU145 cells assessed as inhibition of cell viability after 72 hrs by MTS assay. The experiment is classed as functional, cell-based. The conditions noted are these: DU-145, 72 h. Summed up: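 DU-145 prostate carcinoma cells exposed to compound for 72 h; viability read by MTS assay. IC50 values are means of two experiments, each run in triplicate.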

The target of experiment [1] is T1, DNA topoisomerase 1 (Homo sapiens) (UniProt P11387).
T1 sequence (whole entry): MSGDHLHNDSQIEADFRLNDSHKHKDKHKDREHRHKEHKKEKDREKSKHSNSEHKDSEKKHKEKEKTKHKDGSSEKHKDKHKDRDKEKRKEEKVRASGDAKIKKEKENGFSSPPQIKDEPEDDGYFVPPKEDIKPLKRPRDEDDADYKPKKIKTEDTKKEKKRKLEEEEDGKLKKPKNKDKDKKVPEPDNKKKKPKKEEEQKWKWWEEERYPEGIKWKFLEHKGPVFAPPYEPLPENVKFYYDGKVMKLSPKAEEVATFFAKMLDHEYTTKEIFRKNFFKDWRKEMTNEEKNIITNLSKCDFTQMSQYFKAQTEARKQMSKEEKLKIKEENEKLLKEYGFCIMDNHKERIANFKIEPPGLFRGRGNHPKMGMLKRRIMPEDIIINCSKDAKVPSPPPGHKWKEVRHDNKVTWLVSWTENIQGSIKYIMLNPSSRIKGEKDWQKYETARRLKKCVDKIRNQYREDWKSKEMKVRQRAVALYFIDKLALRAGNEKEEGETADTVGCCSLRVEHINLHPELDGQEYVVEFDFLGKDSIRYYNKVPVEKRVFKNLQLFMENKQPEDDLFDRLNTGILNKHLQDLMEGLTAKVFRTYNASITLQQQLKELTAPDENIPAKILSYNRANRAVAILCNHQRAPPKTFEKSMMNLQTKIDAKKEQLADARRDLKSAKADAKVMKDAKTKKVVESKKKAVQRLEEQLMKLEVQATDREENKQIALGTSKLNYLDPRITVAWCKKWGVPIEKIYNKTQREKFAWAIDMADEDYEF
The experiment can be described thus: Inhibition of topoisomerase-1 (unknown origin) assessed as reduction of pBR322 plasmid DNA relaxation at 50 uM after 30 mins by agarose gel electrophoresis. In a few lines: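 Supercoiled pBR322 plasmid incubated with Topo I, test agents at 50 μM, SN-38 as positive control. Reactions stopped with SDS, run on agarose gel, DNA stained with a nucleic acid dye; relaxation judged by band migration.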

A further experiment addresses Histone deacetylase. Put plainly: Inhibition of HDAC in human HeLa cells using Fluor-de-Lys as substrate after 15 mins by fluorescence assay. The class given is cell-based.
The target of experiment [2] is T2, Histone deacetylase (Homo sapiens) (UniProt Q13547+O15379+Q9UBN7+Q92769+Q9UQL6+Q8WUI4+Q9BY41+Q96DB2+P56524+Q9UKV0+Q969S8). The experiment can be described thus: Inhibition of HDAC in human DU145 cells assessed as upregulation of p21waf1 expression at 0.1 to 0.5 uM after 24 hrs by Western blot analysis. The experiment is classed as cell-based. The conditions noted are these: DU-145. Summed up:
(§1)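 DU-145 cells treated for 24 h at 2.5 and 5.0 μM (SAHA, conjugates) or 0.1 and 0.5 μM (SN-38); lysates immunoblotted for p21waf1, with actin as loading control.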

Experiment [3] addresses T2, Histone deacetylase (Homo sapiens). The experiment can be described thus: Inhibition of HDAC in human HeLa cells using Fluor-de-Lys as substrate up to 10 uM after 15 mins by fluorescence assay. The class given is cell-based. In a few lines: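 Enzyme source is HeLa cell nuclear extract with a fluorogenic substrate; fluorescence read near 460 nm. Compound-only wells without enzyme give background (camptothecin emits at 434 nm), which is subtracted. Each value from three independent experiments.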

Experiment [4] shares this target. The experiment can be described thus: Inhibition of HDAC in human DU145 cells assessed as upregulation of p21waf1 expression after 24 hrs by Western blot analysis. The class given is cell-based. The settings on record: DU-145. Summed up:
as §1
For orientation: A western blot detects proteins with antibodies after separation by electrophoresis.

The target in experiment [5] is T3, Histone deacetylase 8 (Homo sapiens) (UniProt Q9BY41).
T3 sequence (whole entry): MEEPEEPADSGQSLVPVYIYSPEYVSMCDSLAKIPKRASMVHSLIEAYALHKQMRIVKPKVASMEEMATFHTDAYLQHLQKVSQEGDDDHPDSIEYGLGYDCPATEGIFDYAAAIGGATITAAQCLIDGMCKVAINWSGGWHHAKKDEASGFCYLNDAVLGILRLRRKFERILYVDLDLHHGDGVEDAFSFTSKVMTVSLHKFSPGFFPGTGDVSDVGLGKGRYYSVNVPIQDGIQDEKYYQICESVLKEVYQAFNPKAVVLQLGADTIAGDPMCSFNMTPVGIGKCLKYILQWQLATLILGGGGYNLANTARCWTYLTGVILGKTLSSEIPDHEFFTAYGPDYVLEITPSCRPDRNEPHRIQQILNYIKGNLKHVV
The experiment can be described thus: Inhibition of HDAC8 in human HeLa cells using Fluor-de-Lys as substrate up to 10 uM after 15 mins by fluorescence assay. The class given is cell-based. Summed up: (§2)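 Run by a contract testing laboratory, duplicate wells at each concentration; values reported with standard error.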

In experiment [6] the target is T4, Protein deacetylase HDAC6 (Homo sapiens, UniProt Q9UBN7).
T4 sequence (Q9UBN7 whole entry): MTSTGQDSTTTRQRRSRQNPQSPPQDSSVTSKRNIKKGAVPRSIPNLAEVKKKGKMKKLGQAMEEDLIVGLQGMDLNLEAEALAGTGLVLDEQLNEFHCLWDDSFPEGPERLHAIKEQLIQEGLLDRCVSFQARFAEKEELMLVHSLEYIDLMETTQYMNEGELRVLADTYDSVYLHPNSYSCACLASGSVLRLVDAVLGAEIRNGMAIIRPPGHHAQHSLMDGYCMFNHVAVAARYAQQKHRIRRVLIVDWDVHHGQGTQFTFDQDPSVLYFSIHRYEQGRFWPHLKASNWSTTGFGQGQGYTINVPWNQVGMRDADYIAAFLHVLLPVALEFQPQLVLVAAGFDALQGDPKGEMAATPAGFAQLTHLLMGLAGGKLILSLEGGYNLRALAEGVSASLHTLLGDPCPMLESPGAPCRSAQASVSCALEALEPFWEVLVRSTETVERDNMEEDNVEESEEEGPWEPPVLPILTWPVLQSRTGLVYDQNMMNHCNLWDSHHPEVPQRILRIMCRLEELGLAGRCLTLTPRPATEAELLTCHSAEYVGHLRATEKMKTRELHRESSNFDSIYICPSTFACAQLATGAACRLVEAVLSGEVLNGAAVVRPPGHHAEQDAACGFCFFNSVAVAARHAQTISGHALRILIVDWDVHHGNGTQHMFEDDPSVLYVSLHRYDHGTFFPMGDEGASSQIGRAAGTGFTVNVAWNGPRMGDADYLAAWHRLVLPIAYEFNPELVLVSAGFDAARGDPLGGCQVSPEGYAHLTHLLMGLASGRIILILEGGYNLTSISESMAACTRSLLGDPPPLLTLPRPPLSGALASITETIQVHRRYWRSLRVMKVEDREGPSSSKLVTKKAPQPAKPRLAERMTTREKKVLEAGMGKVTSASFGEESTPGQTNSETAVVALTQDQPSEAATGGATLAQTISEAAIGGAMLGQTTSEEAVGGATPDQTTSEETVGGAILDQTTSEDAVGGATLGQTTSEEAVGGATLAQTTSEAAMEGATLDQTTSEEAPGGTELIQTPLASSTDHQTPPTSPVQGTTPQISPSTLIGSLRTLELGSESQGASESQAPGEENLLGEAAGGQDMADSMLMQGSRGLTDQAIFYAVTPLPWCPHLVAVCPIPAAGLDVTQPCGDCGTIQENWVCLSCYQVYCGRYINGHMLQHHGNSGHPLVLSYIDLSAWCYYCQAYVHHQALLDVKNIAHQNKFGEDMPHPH
The experiment can be described thus: Inhibition of HDAC6 in human HeLa cells using Fluor-de-Lys as substrate after 15 mins by fluorescence assay. The class given is cell-based.

Experiment [7] addresses T5, Histone deacetylase 1 (Homo sapiens, UniProt Q13547). The experiment can be described thus: Inhibition of HDAC1 in human HeLa cells using Fluor-de-Lys as substrate after 15 mins by fluorescence assay. The experiment is classed as cell-based.
Experiment [8] concerns the target T5, Histone deacetylase 1. Put plainly: Inhibition of HDAC1 in human HeLa cells using Fluor-de-Lys as substrate up to 10 uM after 15 mins by fluorescence assay. The experiment is classed as cell-based. In a few lines: as §2
A further experiment concerns the target T6, Histone deacetylase 8 (Homo sapiens, UniProt Q9BY41).
T6 sequence (Q9BY41 whole entry): T3 sequence (whole entry)
Put plainly: Inhibition of HDAC8 in human HeLa cells using Fluor-de-Lys as substrate after 15 mins by fluorescence assay. The experiment is classed as cell-based.

T5 sequence (Q13547 whole entry): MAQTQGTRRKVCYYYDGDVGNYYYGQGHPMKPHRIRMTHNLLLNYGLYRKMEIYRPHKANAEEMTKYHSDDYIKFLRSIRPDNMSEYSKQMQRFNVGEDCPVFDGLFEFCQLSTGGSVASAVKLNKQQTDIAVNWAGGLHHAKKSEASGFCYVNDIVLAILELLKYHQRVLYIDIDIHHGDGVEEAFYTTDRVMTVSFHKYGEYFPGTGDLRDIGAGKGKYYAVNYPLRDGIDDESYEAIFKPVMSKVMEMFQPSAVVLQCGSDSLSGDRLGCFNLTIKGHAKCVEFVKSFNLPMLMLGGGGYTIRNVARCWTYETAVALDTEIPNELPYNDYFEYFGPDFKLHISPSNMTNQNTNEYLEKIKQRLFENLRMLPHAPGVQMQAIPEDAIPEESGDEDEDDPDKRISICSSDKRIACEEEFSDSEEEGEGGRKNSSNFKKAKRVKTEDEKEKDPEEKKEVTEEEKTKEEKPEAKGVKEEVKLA

In the case of `CCc1c2c(nc3ccc(OCc4cn(CCCCC(=O)NO)nn4)cc13)-c1cc3c(c(=O)n1C2)COC(=O)[C@]3(O)CC`, the concentration for half-maximal inhibition (IC50) with DU-145 stood at 4.25 µM; against Histone deacetylase, 0.1554 µM. Also, the “Topo I inhibition (active/inactive)” value in experiment [1] was “Active”.

With `CCc1c2c(nc3ccc(O)cc13)-c1cc3c(c(=O)n1C2)COC(=O)[C@]3(O)CC` [7-ETHYL-10-HYDROXYCAMPTOTHECIN], the inhibition result in experiment [2] was “Active”. For the same compound, the concentration for half-maximal inhibition (IC50) with DU-145 is 0.11 µM. Further, in [3], the inhibition entry is “inactive”.

Regarding `CC[C@@]1(O)C(=O)OCc2c1cc1n(c2=O)Cc2cc3cc(OCc4cn(CCCCCC(=O)NO)nn4)ccc3nc2-1`, the inhibition result in experiment [4] was “Dose-dependent effect”. Besides, the IC50 with DU-145 came out at 1.95 µM; against Histone deacetylase, 0.1122 µM. For the same compound, the “Topo I inhibition (active/inactive)” value in experiment [1] was “Active”.

Take `CC[C@@]1(O)C(=O)OCc2c1cc1n(c2=O)Cc2cc3cc(OCc4cn(CCCCC(=O)NO)nn4)ccc3nc2-1`: the IC50 turned out to be 2.5 µM in the experiment with DU-145, 0.26 µM in [6], 0.116 µM at Histone deacetylase 1 [7] and 0.1445 µM on Histone deacetylase. Further, the “Topo I inhibition (active/inactive)” value in experiment [1] was “Active”. For the same compound, the inhibition result in experiment [5] is “inactive”.

As for `CCc1c2c(nc3ccc(OCc4cn(CCCCCC(=O)NO)nn4)cc13)-c1cc3c(c(=O)n1C2)COC(=O)[C@]3(O)CC`, in experiment [4], the inhibition result is “Dose-dependent effect”. For the same compound, the concentration for half-maximal inhibition (IC50) came out at 2.05 µM in the experiment with DU-145, 0.042 µM in experiment [6], 0.129 µM at Histone deacetylase 1 [7] and 0.1207 µM at Histone deacetylase. Moreover, the “Topo I inhibition (active/inactive)” value in [1] is “Active”. The inhibition result in [5] was “inactive”.

Regarding `CCc1c2c(nc3ccc(OCc4cn(CCCC(=O)NO)nn4)cc13)-c1cc3c(c(=O)n1C2)COC(=O)[C@]3(O)CC`, the results for the IC50 (in the experiment with DU-145; against Histone deacetylase 8; in experiment [6]) were 6.27 µM, 1.73 µM and 0.085 µM, respectively. Also, the “Topo I inhibition (active/inactive)” value in experiment [1] was “Active”. The inhibition result (at Histone deacetylase 1 [8]; in experiment [3]) was “inactive” in each case.

Regarding `CCc1c2c(nc3ccc(OCc4cn(CCCCCCC(=O)NO)nn4)cc13)-c1cc3c(c(=O)n1C2)COC(=O)[C@]3(O)CC`, the IC50 in the experiment with DU-145 came out at 3.11 µM; in experiment [6], 0.036 µM; on Histone deacetylase 1 [7], 0.05 µM; against Histone deacetylase, 0.06465 µM. Besides, the “Topo I inhibition (active/inactive)” value in experiment [1] is “Active”. The inhibition result in experiment [5] is “inactive”.

Consider `CCc1c2c(nc3ccc(OCc4cn(CCCCCCCC(=O)NO)nn4)cc13)-c1cc3c(c(=O)n1C2)COC(=O)[C@]3(O)CC`, for which the IC50 worked out at 3.51 µM in the experiment with DU-145; 2.6 µM at Histone deacetylase 8; 0.075 µM in experiment [6]; 0.369 µM at Histone deacetylase 1 [7]; 0.2123 µM against Histone deacetylase. The “Topo I inhibition (active/inactive)” value in experiment [1] was “Active”.

Consider `CC[C@@]1(O)C(=O)OCc2c1cc1n(c2=O)Cc2cc3cc(OCc4cn(CCCCCCC(=O)NO)nn4)ccc3nc2-1`, for which the IC50 worked out at 2.03 µM in the experiment with DU-145; 1.05 µM against Histone deacetylase 8; 0.081 µM in experiment [6]; 0.037 µM against Histone deacetylase 1 [7]; 0.0562 µM at Histone deacetylase. The “Topo I inhibition (active/inactive)” value in [1] is “Active”.
